Assay results reported in BindingDB's records for doi:10.1016/j.bmc.2008.10.024 (National Cancer Institute-Frederick, 2008).
pIC50: −log10 of the molar value.

Target: E3 ubiquitin-protein ligase Mdm2 (Homo sapiens, UniProt Q00987)
Assay: Inhibition of GST fused human Hdm2 assessed as polyubiquitylation by electrochemiluminescence assay
Summary of the method: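 Cell-free ubiquitylation. Lysate GST-Hdm2 captured on glutathione-coated wells for 1 h at RT. E1/UbcH5B were pre-charged with ubiquitin, ATP and DTT in PBS for 30 min, then added with sample for 30 min at RT. Read-out was ruthenium anti-polyubiquitin electrochemiluminescence, normalised between no-inhibitor (0%) and EDTA (100%). Tested at 100–0.02 µg/mL in quadruplicate.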

Chain of E3 ubiquitin-protein ligase Mdm2 (Q00987 whole entry, the tested form may be a part): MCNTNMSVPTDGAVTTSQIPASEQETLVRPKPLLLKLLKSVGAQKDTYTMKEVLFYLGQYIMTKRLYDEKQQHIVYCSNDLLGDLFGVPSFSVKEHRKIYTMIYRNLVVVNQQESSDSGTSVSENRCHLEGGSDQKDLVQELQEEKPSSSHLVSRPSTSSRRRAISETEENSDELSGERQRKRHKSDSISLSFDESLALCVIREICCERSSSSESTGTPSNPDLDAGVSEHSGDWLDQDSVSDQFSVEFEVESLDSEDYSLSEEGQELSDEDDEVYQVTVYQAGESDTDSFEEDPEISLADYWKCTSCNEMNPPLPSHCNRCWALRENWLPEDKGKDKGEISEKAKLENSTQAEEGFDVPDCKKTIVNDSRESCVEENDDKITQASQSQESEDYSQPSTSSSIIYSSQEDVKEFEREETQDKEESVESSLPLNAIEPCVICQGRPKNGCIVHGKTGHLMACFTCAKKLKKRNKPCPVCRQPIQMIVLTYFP

NCCc1c2c(c3c4c(c5ccccc5nc14)C=CN3)OCS2 [Lissoclinidine B]
pIC50: 4.23
